Assay [1] addresses Beta-2 adrenergic receptor (Cavia porcellus) (UniProt Q8K4Z4). The assay can be described thus: (§1) Antagonist activity against beta-2 adrenergic receptor in isolated guinea pig trachea. The assay is classed as functional, tissue-based.
Assay [2] addresses Beta-1 adrenergic receptor (Cavia porcellus) (UniProt B0FL73). The assay can be described thus: (§2) Antagonist activity against beta-1 adrenergic receptor in isolated guinea pig atria. The assay is classed as functional. An outline of the steps:
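Atria from adult male guinea pigs (300–350 g), stabilized 45 min in Tyrode solution. Isoprenaline dose-effect curve by single doses, each run to maximal response. Antagonist added at increasing concentrations with 15 min contact per dose; solutions freshly prepared. Percent inhibition of the maximal agonist response measured; pA2 (50% reduction) and pA10 (90%) calculated by the Arunlakshana–Schild method.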

Assay [3] concerns the target Beta-1 adrenergic receptor (Cavia porcellus, UniProt B0FL73). The assay is described as §2. The assay is classed as functional. The following applies: read-out: pA2 (converted). The method, boiled down:
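Atria from adult male guinea pigs (300–350 g), stabilized 45 min in Tyrode solution. Isoprenaline dose-effect curve by single doses, each run to maximal response. Antagonist added at increasing concentrations with 15 min contact per dose; solutions freshly prepared.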

Assay [4] has as its target Beta-2 adrenergic receptor (Cavia porcellus, UniProt Q8K4Z4). Described as §1. The assay is classed as functional, tissue-based. Particulars: read-out: pA2 (converted).

Chain of Beta-1 adrenergic receptor (B0FL73 whole entry): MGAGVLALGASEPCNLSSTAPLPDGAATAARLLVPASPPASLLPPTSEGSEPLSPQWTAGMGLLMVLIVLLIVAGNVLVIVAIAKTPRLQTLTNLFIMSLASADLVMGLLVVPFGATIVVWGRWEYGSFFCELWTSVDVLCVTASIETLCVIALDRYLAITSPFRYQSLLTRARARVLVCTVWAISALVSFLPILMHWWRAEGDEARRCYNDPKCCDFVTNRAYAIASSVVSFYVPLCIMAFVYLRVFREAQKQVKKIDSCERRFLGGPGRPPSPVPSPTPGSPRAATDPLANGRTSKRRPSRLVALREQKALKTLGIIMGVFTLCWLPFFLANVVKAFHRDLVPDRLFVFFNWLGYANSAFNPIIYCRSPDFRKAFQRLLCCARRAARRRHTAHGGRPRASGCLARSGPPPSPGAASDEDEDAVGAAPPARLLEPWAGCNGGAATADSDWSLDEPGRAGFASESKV
Chain of Beta-1 adrenergic receptor (Cavia porcellus) (B0FL73 1-467): as the sequence (B0FL73 whole entry) above
Chain of Beta-2 adrenergic receptor (Q8K4Z4 whole entry): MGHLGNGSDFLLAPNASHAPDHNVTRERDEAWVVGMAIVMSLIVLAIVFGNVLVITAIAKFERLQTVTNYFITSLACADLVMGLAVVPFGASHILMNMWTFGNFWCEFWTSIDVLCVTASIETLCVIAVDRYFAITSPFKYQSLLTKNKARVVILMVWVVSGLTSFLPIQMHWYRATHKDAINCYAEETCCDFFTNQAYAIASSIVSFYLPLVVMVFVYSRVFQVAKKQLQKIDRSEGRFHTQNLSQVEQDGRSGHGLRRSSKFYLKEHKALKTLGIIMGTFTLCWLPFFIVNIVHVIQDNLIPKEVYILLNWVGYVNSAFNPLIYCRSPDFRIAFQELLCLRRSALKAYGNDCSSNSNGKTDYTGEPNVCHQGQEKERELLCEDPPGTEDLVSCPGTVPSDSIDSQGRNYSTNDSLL
Chain of Beta-2 adrenergic receptor (Cavia porcellus) (Q8K4Z4 whole entry, looked up): as the sequence (Q8K4Z4 whole entry) above

Take `CC(C)NCC(O)COC(=O)C1CCCCC1` (stereo not given): the pA10 stood at 4.62 in assay [1] and 4.2 in assay [2]. In addition, the Kb in assay [3] was 12.3 µM; in assay [4], 2.29 µM.

For `CC(C)NCC(O)COC(=O)Cc1cccs1` (stereo not given), the results for the pA10 in assay [1] and in assay [2] were 4.35 and 4.28, respectively. Also, the Kb in assay [3] is 11 µM; in assay [4], 10 µM.

As for `CCC(=O)OCC(O)CNC(C)(C)C` (stereo not given), the pA10 in assay [1] was found to be 3.79; in assay [2], 3.74. In addition, the Kb in assay [3] was 28.2 µM; in assay [4] it was 26.3 µM.

With `CC(C)C(=O)OCC(O)CNC(C)(C)C` (stereo not given), the figures for the pA10 in assay [1] and in assay [2] were 3.94 and 4.1, respectively. In addition, the Kb in assay [3] is 11.5 µM; in assay [4], 28.8 µM.

Regarding `COc1ccc(OC)c(C(O)C(C)NC(C)(C)C)c1` (stereo not given), the values for the pA10 in assay [1] and in assay [2] were 5.96 and 3.98, respectively.

As for `CC(C)NCC(O)COC(=O)C(C)C` (stereo not given), the figures for the pA10 in assay [1] and in assay [2] were 4.52 and 3.9, respectively. The Kb in assay [3] is 26.9 µM; in assay [4] it was 4.27 µM.

With `CC(C)NCC(O)COC(=O)c1cccs1` (stereo not given), the results for the pA10 in assay [1] and in assay [2] were 5.54 and 5.11, respectively. Also, the Kb in assay [3] was 1.58 µM; in assay [4], 0.468 µM.

Consider `CC(C)(C)NCC(O)COC(=O)c1cccs1` (stereo not given), for which the figures for the pA10 in assay [1] and in assay [2] were 6.82 and 5.42, respectively. Further, the Kb in assay [3] is 0.457 µM; in assay [4], 0.0191 µM.

In the case of `CC(C)(C)NCC(O)COC(=O)C1CCCCC1` (stereo not given), the pA10 in assay [1] is 4.71; in assay [2] it was 4.22. Moreover, the Kb in assay [3] is 7.94 µM; in assay [4], 2.51 µM.

In the case of `CC(C)NCC(O)COC(=O)c1ccc2c(c1)OCO2` (stereo not given), the Kb in assay [3] was 0.126 µM.

(Values after ChEMBL document CHEMBL1123848, “Role of the (acyloxy)methyl moiety in eliciting the adrenergic beta-blocking activity of 3-(acyloxy)propanolamines” (J Med Chem, 1987).)
